Screening results as filed in PubChem BioAssay.
Rows were chosen to be rich in hits. Some 9.2% of all compounds tested hit in one or more screens of this group.
H69AR growth 86K: growth inhibitors of human H69AR lung tumor cells | viability, % at 10 µM | H69AR lung tumor viability, ATP luminescence, 72 h; stronger effect = lower value | AID 598 | 6% of 85,000 active;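 active = viability at or below 40%; inactive = viability above 40%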;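 note: multidrug resistant small cell line overexpressing MRP-1 efflux transporter; 100% = mean luminescence of untreated control wells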
ERa SRC1 inh: blocks coactivator binding to human estrogen receptor alpha; TR-FRET ER-alpha LBD / SRC-1 peptide, estradiol-bound; inhibition, % at 25.6 µM; 1.7% of 86,000 active; in the data active = inhibition above about 50%;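 note: 0% = receptor plus peptide control and 100% = peptide only without receptor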
Target sequence (P03372 whole entry, looked up, the tested form may be a part): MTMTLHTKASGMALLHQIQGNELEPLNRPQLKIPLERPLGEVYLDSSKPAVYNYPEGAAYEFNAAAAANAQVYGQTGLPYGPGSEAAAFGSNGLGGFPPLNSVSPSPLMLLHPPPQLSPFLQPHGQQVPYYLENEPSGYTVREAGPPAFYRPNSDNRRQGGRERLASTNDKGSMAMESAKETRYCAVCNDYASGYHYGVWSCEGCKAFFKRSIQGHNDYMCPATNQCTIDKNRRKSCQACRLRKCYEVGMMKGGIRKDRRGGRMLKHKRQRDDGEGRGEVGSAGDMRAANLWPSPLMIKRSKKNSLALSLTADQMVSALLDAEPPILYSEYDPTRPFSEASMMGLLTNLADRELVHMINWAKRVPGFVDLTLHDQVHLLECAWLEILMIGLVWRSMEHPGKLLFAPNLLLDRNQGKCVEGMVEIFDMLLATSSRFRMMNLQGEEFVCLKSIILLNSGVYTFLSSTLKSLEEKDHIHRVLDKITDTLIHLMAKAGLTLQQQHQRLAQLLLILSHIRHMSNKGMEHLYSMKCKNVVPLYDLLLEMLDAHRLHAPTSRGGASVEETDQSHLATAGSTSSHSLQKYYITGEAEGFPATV
ERb SRC1 inh: blocks coactivator binding to human estrogen receptor beta. Q92731. AID 633. 1.3% of 86,000 active. TR-FRET ER-beta LBD / SRC1-Cy5 peptide binding; receptor agonist-loaded with 1 µM estradiol. inhibition, % at 25.6 µM;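 active = compounds whose percent inhibition of the receptor-coactivator binding signal exceeds about 50% in the single-dose screen, limit read from the data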;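 note: 0% = receptor plus peptide wells without compound and 100% = peptide-only wells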
ERa coact pot: enhances coactivator binding to human estrogen receptor alpha; P03372; coactivator binding (% of control), % at 25.6 µM; 1.3% of 86,000 active; TR-FRET ERalpha-LBD/SRC-Cy5 coactivator binding, 2 h; 100 = basal binding, no effect; in the data active = activity above about 200%;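 note: binding measured in presence of low estradiol as agonist stimulus; 0% = peptide alone without receptor and 100% = receptor with peptide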
HUVEC prolif 384: human endothelial cell proliferation inhibition; AID 648; viability, % at 10 µM (by protocol); HUVEC proliferation, CellTiter-Glo luminescence, 72 h; stronger effect = lower value; 1.1% of 86,000 active;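 active = viability at or below 30%; inactive = viability above 30%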;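 note: 100% = median luminescence of DMSO-only cell control wells on each plate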
Lung fibro prol: blocks proliferation of human lung fibroblasts; LL 47 human lung fibroblast viability, ATP luminescence; stronger effect = lower value; viability, % at 10 µM; 1.1% of 85,000 active; AID 719;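 active = viability at or below 50% in the single dose screen; inactive = viability above 50%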;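 note: compound exposure lasted 72 h before the ATP readout; 100% = median luminescence of untreated cell-only wells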
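test system = LL 47 human lung fibroblasts | amount = 1,150 fibroblasts seeded per well | medium = 15% FBS in IMEM | times = overnight cell rest, 72 h compound treatment at 37 °C | measured by = CellTiter-Glo luminescence measuring cellular ATP | read-out = viability percentage against median untreated-cell control | benchmarks = cell-only wells, no compound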
Numbers without * were called inactive; [ ] = another dose, or the depositor's remark.

Screening CC1=C(C(=O)OC2CCCC2)C(c2ccc(C)o2)C2=C(CC(c3cccs3)CC2=O)N1 (configuration not stated) returned H69AR growth 86K 35.3*, ERa SRC1 inh 0.8, ERb SRC1 inh 0.1, ERa coact pot 84.7, HUVEC prolif 384 92.7 and Lung fibro prol 84.9.
CCCS(=O)(=O)N1CCCC(C(=O)NCC2CCCO2)C1 (configuration not stated) was read as H69AR growth 86K 90.3, ERa SRC1 inh -5.4, ERb SRC1 inh -4.9, ERa coact pot 114.7, HUVEC prolif 384 97.9 and Lung fibro prol 101.1.
COc1ccc(C(O)C(CC(=O)NCCCOC(C)C)C(=O)NCCCOC(C)C)cc1OC (configuration not stated) was read as H69AR growth 86K 96.8, ERa SRC1 inh 3.2, ERb SRC1 inh -0.2, ERa coact pot 106.4, HUVEC prolif 384 97.2 and Lung fibro prol 111.0.
CCn1ccc(C(=O)Nc2ccc(N(C)C(C)=O)cc2)n1 was read as H69AR growth 86K 90.7, ERa SRC1 inh 0.1, ERb SRC1 inh -9.9, ERa coact pot 117.3, HUVEC prolif 384 85.8 and Lung fibro prol 96.9.
For CCN(CC)c1ccc2cc(-c3nc4ccccc4[nH]3)c(=O)oc2c1 the results were H69AR growth 86K 1.4*, ERa SRC1 inh 27.6, ERb SRC1 inh 6.0, ERa coact pot 140.1, HUVEC prolif 384 37.5 and Lung fibro prol 26.2*.
For COc1ccc(NC(=O)c2cnn3c(C(F)(F)F)cc(-c4ccco4)nc23)cc1OC the results were H69AR growth 86K 88.1, ERa SRC1 inh -25.0, ERb SRC1 inh -1.6, ERa coact pot 107.9, HUVEC prolif 384 70.7 and Lung fibro prol 102.5.
For COc1ccc2c(c1)CCc1c(C(=O)NCCCn3ccnc3)noc1-2 the results were H69AR growth 86K 1.5*, ERa SRC1 inh -0.2, ERb SRC1 inh -3.5, ERa coact pot 101.0, HUVEC prolif 384 92.8 and Lung fibro prol 107.5.
Screening COC(=O)C1=C(N)Oc2cc(C)n(Cc3cccnc3)c(=O)c2C1c1cccc(OC)c1OC (configuration not stated) returned H69AR growth 86K 92.3, ERa SRC1 inh -6.1, ERb SRC1 inh -3.1, ERa coact pot 115.2, HUVEC prolif 384 94.6 and Lung fibro prol 96.6.
For CCOC(=O)/C=C1\SCC(=O)N1Cc1ccc(Br)cc1 the results were H69AR growth 86K 91.8, ERa SRC1 inh -6.1, ERb SRC1 inh -5.1, ERa coact pot 100.8, HUVEC prolif 384 75.0 and Lung fibro prol 87.6.
Screening OC(COc1ccc(C2C=CCC2)cc1)CN1CCCCC1 (configuration not stated) returned H69AR growth 86K 82.9, ERa SRC1 inh 37.3, ERb SRC1 inh 62.7*[fluorescence artefact?], ERa coact pot 262.7*[fluorescence artefact?], HUVEC prolif 384 82.2 and Lung fibro prol 91.1.
Screening COc1cc(C)nc(N2CCCC(C(=O)Nc3cccc(Cl)c3Cl)C2)n1 (configuration not stated) returned H69AR growth 86K 11.0*, ERa SRC1 inh -2.5, ERb SRC1 inh -2.4, ERa coact pot 116.9, HUVEC prolif 384 59.8 and Lung fibro prol 70.4.
Screening CCc1cc2ccc(OC)cc2nc1SCC(=O)Nc1cc(C)on1 returned H69AR growth 86K 48.2, ERa SRC1 inh 24.3, ERb SRC1 inh 25.2, ERa coact pot 204.9*, HUVEC prolif 384 40.0 and Lung fibro prol 83.4.
Screening CCOC(=O)CSc1nc2cc(OC)ccc2cc1C#N returned H69AR growth 86K 95.7, ERa SRC1 inh 12.6, ERb SRC1 inh 37.6, ERa coact pot 346.5*[fluorescence artefact?], HUVEC prolif 384 72.7 and Lung fibro prol 84.8.
For O=c1oc(-c2ccccc2F)nc2c1cnn2-c1ccccc1 the results were H69AR growth 86K 54.0, ERa SRC1 inh 9.1, ERb SRC1 inh 17.1, ERa coact pot 186.7, HUVEC prolif 384 5.9* and Lung fibro prol 82.0.
For CCc1nn(-c2cc(Cl)ccc2OC)c2c1C(=O)CCC2 the results were H69AR growth 86K 22.2*, ERa SRC1 inh -5.5, ERb SRC1 inh 0.7, ERa coact pot 115.9, HUVEC prolif 384 76.5 and Lung fibro prol 85.6.
Screening O=C(CN1CCOCC1)Nc1cccc(Cl)c1Cl returned H69AR growth 86K 97.6, ERa SRC1 inh -3.5, ERb SRC1 inh -2.5, ERa coact pot 114.6, HUVEC prolif 384 103.3 and Lung fibro prol 98.1.
`O=C(CN1CCOCC1)N1CCN(C(=O)CN2CCOCC2)CC1` gave H69AR growth 86K 100.3, ERa SRC1 inh -6.6, ERb SRC1 inh -0.8, ERa coact pot 106.4, HUVEC prolif 384 108.1 and Lung fibro prol 99.3.
